Assay [1] deals with MDA-MB-231. Kind of assay: Downregulation of SNAIL gene expression in human MDA-MB-231 cells at 50 uM incubated for 48 hrs under hypoxia condition by qRT-PCR analysis. Format: functional, cell-based. The gist of the method:
(§1)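 MDA-MB-231 cells pretreated with 200 μM CoCl2 to induce hypoxia, then exposed to 50 μM compound for 48 h with CoCl2 maintained. qRT-PCR by the 2(−ΔCt) method vs DMSO control, mean ± SEM. Four independent experiments.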

The target of assay [2] is T1, NAD-dependent protein deacetylase sirtuin-3, mitochondrial (Homo sapiens) (UniProt Q9NTG7).
T1 sequence (whole entry): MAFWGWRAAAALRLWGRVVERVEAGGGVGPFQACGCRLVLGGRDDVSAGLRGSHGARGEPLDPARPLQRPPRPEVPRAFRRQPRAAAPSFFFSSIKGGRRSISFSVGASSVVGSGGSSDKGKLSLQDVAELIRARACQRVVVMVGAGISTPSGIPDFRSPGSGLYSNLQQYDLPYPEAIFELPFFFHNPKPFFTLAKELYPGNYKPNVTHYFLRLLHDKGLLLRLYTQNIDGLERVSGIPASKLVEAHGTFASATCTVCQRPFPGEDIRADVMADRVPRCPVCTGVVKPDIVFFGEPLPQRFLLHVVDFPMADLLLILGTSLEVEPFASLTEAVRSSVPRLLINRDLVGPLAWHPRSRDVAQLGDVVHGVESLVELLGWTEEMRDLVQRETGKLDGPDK
Kind of assay: Activation of human SIRT3 overexpressing in human MDA-MB-231 cells assessed as increase in GDH activity at 50 uM incubated for 4 hrs by absorbance assay. Format: cell-based. The settings on record: filed as activator. An outline of the steps:
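MDA-MB-231 cells exposed 4 h to 50 μM compound. 10^6 cells lysed in GDH assay buffer for 10 min on ice. Supernatant mixed with developer and glutamate, incubated 3 min at 37 °C, absorbance read at 450 nm with buffer blank subtracted. SIRT3-overexpressing MDA-MB-231 cells served as reference.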

The subject of assay [3] is MDA-MB-231. Kind of assay: Downregulation of MMP9 gene expression in human MDA-MB-231 cells at 50 uM incubated for 48 hrs by qRT-PCR analysis. The format is functional, cell-based. The gist of the method: (§2)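 MDA-MB-231 cells treated with 50 μM compound for 48 h under normoxia, DMSO vehicle control. qRT-PCR quantified by the 2(−ΔCt) method as fold of control, mean ± SEM. Three independent experiments.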
(Real-time PCR tracks product formation cycle by cycle.)

In assay [4] the test system is MDA-MB-231. Kind of assay: Downregulation of HIF1alpha expression in human MDA-MB-231 cells at 50 uM incubated for 48 hrs under hypoxia condition by Western blot analysis. The format is functional, cell-based. The gist of the method:
(§3)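 CAL-62 or MDA-MB-231 cells made hypoxic with 200 μM CoCl2 for 24 h, then treated with 50 μM compound for 48 h with CoCl2 retained. Lysates (15 or 50 μg protein) immunoblotted for HIF-1α, EPAS-1 or CA-IX with ACTB, ECL detection. 3-TYP (1 μM) as control.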
For orientation: In western blotting, separated proteins are transferred to a membrane and probed.

The subject of assay [5] is MDA-MB-231. Kind of assay: Downregulation of MMP9 gene expression in human MDA-MB-231 cells at 50 uM incubated for 48 hrs under hypoxia condition by qRT-PCR analysis. Format: functional, cell-based. The gist of the method: as §1
Assay [6] relates to MDA-MB-231. Kind of assay: Downregulation of MMP2 gene expression in human MDA-MB-231 cells at 50 uM incubated for 48 hrs under hypoxia condition by qRT-PCR analysis. The format is functional, cell-based. The gist of the method:
as §1

Assay [7] has as its target NAD-dependent protein deacylase sirtuin-5, mitochondrial (Homo sapiens) (UniProt Q9NXA8). Kind of assay: Activation of N-terminal his-tagged human SIRT5 (34 to 302 residues) expressed in Escherichia coli at 10 uM using p53-acK381 as substrate in presence of NAD+ by NADH oxidation-coupled enzymatic assay.
Assay [8] has as its system CAL-62. Kind of assay: Anticancer activity against human CAL-62 cells assessed as reduction in cell viability at 50 uM incubated for 24 to 48 hrs under normoxia condition by trypan blue exclusion assay. The format is functional, cell-based. The settings on record: time 24-48 hrs, TDE = time-dependent effect. An outline of the steps:
(§4)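 CAL-62 cells in RPMI 1640 with 10% FBS, treated with 50 μM compound (DMSO) for 24 and 48 h. Hypoxia induced with 200 μM CoCl2, kept in the medium during treatment. Viable cells counted by 0.4% trypan blue staining on a hemocytometer.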

Assay [9] has as its system MDA-MB-231. Kind of assay: Downregulation of COL1A2 gene expression in human MDA-MB-231 cells at 50 uM incubated for 48 hrs by qRT-PCR analysis. Format: functional, cell-based. An outline of the steps:
as §2

The target of assay [10] is T2, NAD-dependent protein deacetylase sirtuin-2 (Homo sapiens) (UniProt Q8IXJ6).
T2 sequence (whole entry): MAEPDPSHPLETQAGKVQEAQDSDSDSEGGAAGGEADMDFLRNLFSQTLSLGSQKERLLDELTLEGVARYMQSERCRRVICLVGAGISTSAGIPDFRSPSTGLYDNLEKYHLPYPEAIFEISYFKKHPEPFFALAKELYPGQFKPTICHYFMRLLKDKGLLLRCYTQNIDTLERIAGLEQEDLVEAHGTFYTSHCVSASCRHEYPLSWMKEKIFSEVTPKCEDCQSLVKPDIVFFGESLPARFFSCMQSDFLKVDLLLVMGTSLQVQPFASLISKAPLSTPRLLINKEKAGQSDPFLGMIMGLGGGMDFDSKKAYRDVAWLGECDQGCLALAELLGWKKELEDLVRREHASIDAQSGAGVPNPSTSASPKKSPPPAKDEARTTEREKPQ
Kind of assay: Activation of N-terminal his-tagged human SIRT2 (43 to 356 residues) expressed in Escherichia coli at 10 uM using p53-acK381 as substrate in presence of NAD+ by NADH oxidation-coupled enzymatic assay.

Assay [11] concerns CAL-62. Kind of assay: Anticancer activity against human CAL-62 cells assessed as reduction in cell viability at 50 uM incubated for 24 to 48 hrs under hypoxia condition by trypan blue exclusion assay. The format is functional, cell-based. The following applies: time 24-48 hrs, TDE = time-dependent effect. The gist of the method: as §4
For assay [12], the target named is T1, NAD-dependent protein deacetylase sirtuin-3, mitochondrial (Homo sapiens). Kind of assay: Activation of N-terminal his-tagged human SIRT3 (114 to 380 residues) deacylation activity expressed in Escherichia coli at 100 uM using ACS2-acK642 as substrate in presence of NAD+ by NADH oxidation-coupled enzymatic assay. The settings on record: filed as activator. An outline of the steps: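 Coupled PncA/GDH deacylation assay following NADPH oxidation to NADP+. 1.5 μM SIRT3 (E. coli-expressed, tag removed) with 50 μM ACS2-acK642 peptide and 100 μM NAD+, compound at 100 μM, 5% final DMSO.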

Assay [13] relates to MDA-MB-231. Kind of assay: Downregulation of SNAIL gene expression in human MDA-MB-231 cells at 50 uM incubated for 48 hrs by qRT-PCR analysis. Format: functional, cell-based. An outline of the steps:
as §2

In assay [14] the test system is MDA-MB-231. Kind of assay: Downregulation of SLUG gene expression in human MDA-MB-231 cells at 50 uM incubated for 48 hrs under hypoxia condition by qRT-PCR analysis. The format is functional, cell-based. An outline of the steps: as §1
The test system of assay [15] is MDA-MB-231. Kind of assay: Downregulation of COLLAGEN gene expression in human MDA-MB-231 cells at 50 uM incubated for 48 hrs under hypoxia condition by qRT-PCR analysis. The format is functional, cell-based. An outline of the steps: as §1
For assay [16], the system named is MDA-MB-231. Kind of assay: Downregulation of EPAS-1 expression in human MDA-MB-231 cells at 50 uM incubated for 48 hrs under hypoxia condition by Western blot analysis. The format is functional, cell-based. An outline of the steps: as §3
Assay [17] deals with CAL-62. Kind of assay: Downregulation of EPAS-1 expression in human CAL-62 cells at 50 uM incubated for 48 hrs under hypoxia condition by Western blot analysis. Format: functional, cell-based. The gist of the method:
as §3

Assay [18] concerns MDA-MB-231. Kind of assay: Downregulation of ZEB1 gene expression in human MDA-MB-231 cells at 50 uM incubated for 48 hrs under hypoxia condition by qRT-PCR analysis. The format is functional, cell-based. The gist of the method: as §1

Each structure is given as a SMILES string. Active and inactive are the calls of the source. No cut-off for these calls is given here.

Chain of NAD-dependent protein deacylase sirtuin-5, mitochondrial (Homo sapiens) (Q9NXA8 37-310 limits assumed): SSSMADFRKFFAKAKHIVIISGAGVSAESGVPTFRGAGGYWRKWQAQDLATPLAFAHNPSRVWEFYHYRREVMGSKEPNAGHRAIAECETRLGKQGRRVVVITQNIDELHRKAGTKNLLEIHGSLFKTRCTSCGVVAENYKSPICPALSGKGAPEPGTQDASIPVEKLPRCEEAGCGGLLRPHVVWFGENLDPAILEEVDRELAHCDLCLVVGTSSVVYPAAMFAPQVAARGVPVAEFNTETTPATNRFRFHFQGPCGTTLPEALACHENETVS

On to `CCOC(=O)C1=CN(C(=O)c2ccc(OC)c(OC)c2)C=C(C(=O)OCC)C1c1ccccc1`, for which the outcome (in the assay on MDA-MB-231 [1]; in [2]; with MDA-MB-231 [3]; in the assay with MDA-MB-231 [4]; with MDA-MB-231 [5]; in the assay with MDA-MB-231 [6]) was Active. Besides, the outcome in the assay on MDA-MB-231 [9], in the assay with MDA-MB-231 [13], in the assay on MDA-MB-231 [14], in the assay with MDA-MB-231 [15], in the assay with MDA-MB-231 [16] and in the assay on CAL-62 [17] was Active. The outcome in the assay on MDA-MB-231 [18] was Active. Also, the result in assay [7] and in assay [10] was inactive. Further, the Activity result is “Tde” with CAL-62 [8], “Tde” with CAL-62 [11] and 387% in assay [12].

As to `CCOC(=O)C1=CN(C(=O)c2cc(OC)cc(OC)c2)C=C(C(=O)OCC)C1c1ccccc1`, the outcome (with MDA-MB-231 [1]; in [2]; with MDA-MB-231 [3]; in the assay with MDA-MB-231 [4]; with MDA-MB-231 [5]; with MDA-MB-231 [6]) was Active. The outcome in the assay with MDA-MB-231 [9], in the assay on MDA-MB-231 [13], in the assay with MDA-MB-231 [14], in the assay on MDA-MB-231 [15], in the assay on MDA-MB-231 [16] and in the assay on CAL-62 [17] was Active. Also, the result with MDA-MB-231 [18] was Active. Further, the result in [7] and in assay [10] was inactive. For the same compound, the Activity entry in the assay with CAL-62 [8] was “Tde”; in the assay with CAL-62 [11] it was “Tde”; in assay [12], 178%.

Values taken from ChEMBL document CHEMBL5331142, “Novel 1,4-Dihydropyridines as Specific Binders and Activators of SIRT3 Impair Cell Viability and Clonogenicity and Downregulate Hypoxia-Induced Targets in Cancer Cells” (J Med Chem, 2023).
